From the EternaBench riboswitch data

System: MS2 coat protein
Assay: apparent Kd, MS2 coat protein; higher = weaker binding; RNA-MaP array; FMN 200 µM where present
In short: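 The apparent Kd comes from binding curves fitted cluster by cluster, filtered, and summarised as a median. Those curves followed SNAP-549-labelled MS2 coat protein from 0.7 or 1.5 nM, doubling to 3 µM, on Illumina sequencing-chip clusters where stalled E. coli RNA polymerase had transcribed the designs, without and then with constant ligand. The buffer was 100 mM Tris-HCl pH 7.5, 80 mM KCl, 4 mM MgCl2, BSA, DTT, yeast tRNA and Tween-20, and green signal was normalised to red-channel RNA signal and control-cluster median Fmax.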

[1] = designed as: OFF switch for flavin mononucleotide, no ligand
[2] = ligand present: flavin mononucleotide, designed as: OFF switch for flavin mononucleotide
[3] = designed as: ON switch for flavin mononucleotide, no ligand
[4] = ligand present: flavin mononucleotide, designed as: ON switch for flavin mononucleotide

GGCGACCUAGGAUAUACAUGAGGAUCACCCAUGUUUAUCUAUUAGAUGAAGACGGGUUGUAGAAGGAGGAUAUU
apparent Kd [1]: 15.5 nM | apparent Kd [2]: 18.2 nM

GUGUACAGAGGAUAUACGGGAGCAUGGAAACAUGCAACCUCACAUGAGGAUCACCCAUGUAGAAGGCUGUACAC
apparent Kd [1]: 162 nM | apparent Kd [2]: 243 nM

UCACGGGAUUGAGGAUAUAUAUUAAUUUUUACAAUAGAAGGCAAAUUUUUAGUUUUUUCACUUUACAUGAGGAUCACCCAUGUU
apparent Kd [1]: 27.5 nM | apparent Kd [2]: 25.5 nM

UUAAAUCAUGUAGGAUAUGCAUGGCGAAGCUACGCAGAAGGACAUGAGGAUCACCCAUGUUAUAGCGUCCAAGUAAGGAUGCAA
apparent Kd [1]: 84.8 nM | apparent Kd [2]: 269 nM

AAAGAGCGAGGAUAUACGUAUCGGUGCGGCCAGCCGAUGUGACAUGAGGAUCACCCAUGUAGAAGGCGCAGAAA
apparent Kd [1]: 26.9 nM | apparent Kd [2]: 35.4 nM

CUGGUUCUCGUAGGAUAUGUAGGAUAUGCCUACAUGAGGAUCACCCAUGUUCGCAUGGCAGAAGGACAGAAGGACGAUCACCAC
apparent Kd [3]: 323 nM | apparent Kd [4]: 20.7 nM

UUUUUACGAGGAUAUCGUUUUUUUCACAUGAGGAUCACCCAUGUUGUUUAUGUUUCGUUUCGAGAAGGCGUUUGUU
apparent Kd [1]: 28.2 nM | apparent Kd [2]: 22.1 nM

GGAUCGAUGUAGAAGGCUGUCUUAAAAUAGGACAGAGGAUAUACAUGAGGAUCACCCAUGUACUCCUUUAAAAUGAUCCAAAUA
apparent Kd [1]: 5.81 nM | apparent Kd [2]: 9.65 nM

ACAUGAGGAUCACCCAUGUAAAAUGAAGAAGGUAUAUACUUGAGGAUCACCCAUGUACAUGGGAAUAAGGAUAUUCUAAUAAUU
apparent Kd [3]: 13.5 nM | apparent Kd [4]: 12.6 nM

AGAAGUUUGUAGAAGGACGACUAAUUUGUAUUCGUAGGAUAUACUAUUUACAUGAGGAUCACCCAUGUUUAAAUGGAACAAUGU
apparent Kd [1]: 7 nM | apparent Kd [2]: 10.2 nM

CUUUUGUGAGGAUAUCAGUAGUAAAUAAAUAAAAUUUCUACUGAGAAGGCACAUGAGGAUCACCCAUGUUCCUC
apparent Kd [1]: 38.5 nM | apparent Kd [2]: 220 nM

GGGUGACUAGGAUAUACAUGAGGAUCACCCAUGUGUACUGGACCUGGGUAGUCUUGGAGUAGAAGGAGUAGCUG
apparent Kd [1]: 85.3 nM | apparent Kd [2]: 127 nM

AAGUAGGGAGGAUAUACAUAGAUACAGAUUCAUGUGGAACUACAUGAGGAUCACCCAUGUAGAAGGCCCUAAUA
apparent Kd [1]: 27.2 nM | apparent Kd [2]: 102 nM

CGCAACAUACAGAAGGAGUAAAUUAGAAGUGUACUAGGAUAUGUUUACAUGAGGAUCACCCAUGUCGAUUGGGUUUUAGUUGCG
apparent Kd [1]: 489 nM | apparent Kd [2]: 251 nM

AUGCCGGGCCGAGGAUAUAAGUCUAGGACAUGAGGAUCACCCAUGUAUGUCUUAGAAGGCGGCCCGGCAAGCCUGUUACAGGCA
apparent Kd [3]: 27.7 nM | apparent Kd [4]: 6.6 nM

GCGUUGAACGAGAAGGCCAAUACAUGAGGAUCACCCAUGUUUAGAUGUUUUGGAGGAUAUCGUACGUAUUCAAUAUUGCAACGC
apparent Kd [1]: 10.9 nM | apparent Kd [2]: 9.94 nM

AGUAAGAUGCAGAAGGUGUCAGCGAGAGCUACGACAUGAGGAUCACCCAUGUACUAGUGAGAGUACAAGGAUAUGCAUCUUACA
apparent Kd [3]: 76.3 nM | apparent Kd [4]: 8.54 nM

ACAUACUCUCGAGGAUAUCGUAUGGAAAAGAAACGAGAAGGCGAAUGUUAAUUUCUAAUACAUGACAUGAGGAUCACCCAUGUA
apparent Kd [3]: 30.4 nM | apparent Kd [4]: 27.3 nM

CUUUACAUAGGAUAUAGUUGCUUUUACAUGAGGAUCACCCAUGUCUCUCCUCUCUCUCUUCUAGAAGGAUGUUUCU
apparent Kd [1]: 56.3 nM | apparent Kd [2]: 48.5 nM

ACGACGAAAGUCGAACGAUGUAGCAGAAGGACAUGAGGAUCACCCAUGUCAGCUGUAAAAGCCAUGUAGGAUAUGCUACAUCGA
apparent Kd [1]: 3.51 nM | apparent Kd [2]: 4.4 nM

UUGGACGUCGUAGGAUAUGCAGGAUAUUCCUACAUGAGGAUCACCCAUGUUGACAUGGAAGAAGGACAGAAGGACGAUGUCCAU
apparent Kd [3]: 11 nM | apparent Kd [4]: 5.38 nM

ACGCAGCUGGGUAAGGAUAUCGGUGGUAAAACAUGAGGAUCACCCAUGUCCGAAGCUCGGACCUCCGAGAAGGUGCCCGGCUGCG
apparent Kd [3]: 8.17 nM | apparent Kd [4]: 8.14 nM

ACGUCUUAGUAGAAGGGACAUCGGCUGGUAAGCAUCAUCUCCUUCUCACAUGAGGAUCACCCAUGUCAGGAUAUACUAAGAGUC
apparent Kd [1]: 12.3 nM | apparent Kd [2]: 38.2 nM

UGUAACCGAGGAUAUACAUGAGGAUCACCCAUGUAAUGUAGUAUAGUGUAUGUGAGGUGUAGAAGGUGGGAUGU
apparent Kd [1]: 75.6 nM | apparent Kd [2]: 71.6 nM

AGAAACUACGAGAAGGACAUGUGGUCCUUCGAAAACAUGAGGAUCACCCAUGUAGGAUAUCGUAGUUUCAGGAUCGUGAGAUCA
apparent Kd [1]: 18.2 nM | apparent Kd [2]: 4.37 nM

AGUAGAUCAGGAUAUACAUGAAAGAUCAAAAUGUCACUACUACAUGAGGAUCACCCAUGUAGAAGGGAUCUACA
apparent Kd [1]: 52.9 nM | apparent Kd [2]: 36.7 nM

CAGUUCUGAGGAUAUCCAUCCUCCUACAUGAGGAUCACCCAUGUUUCCCUCUGGGUUUUCGGAGAAGGCAGUUAUC
apparent Kd [1]: 299 nM | apparent Kd [2]: 547 nM

AUAGCAACAUGAGGAUCACCCAUGUAGGAUAUCGCUAUUGUAAUCAUGAAACAUGAUUACAAUAGCGAGAAGGACAUAUGCUAU
apparent Kd [1]: 6.51 nM | apparent Kd [2]: 9.75 nM

CGAUGGCAUGUAGGAUAUCGAGCUCAAAGAGCUCGAGAAGGACAUGAGGAUCACCCAUGUGCACACAGACAGUGUGCGCUAUCG
apparent Kd [1]: 37 nM | apparent Kd [2]: 181 nM

UUUUUUUACUAGGAUAUCGCCGCCGAAAGGCGGCGAGAAGGAGUAACAUGAGGAUCACCCAUGUGUCCUUUUUU
apparent Kd [1]: 21.9 nM | apparent Kd [2]: 74.2 nM

GCGCGAAGGUAGGAUAUCCAGGGAUCUUCCCGCGGAGAAGGACCCACAUGAGGAUCACCCAUGUGGUGAUCCUG
apparent Kd [1]: 16.1 nM | apparent Kd [2]: 17.4 nM

AUACAUGAGGAUCACCCAUGUUACUGGGUCUAAAUAGAACGUAGAAGGAUGUAUUUACACAUAACAUAGGAUAUACUAUAUAGU
apparent Kd [1]: 153 nM | apparent Kd [2]: 72.8 nM

GAAUAAUAGAUCCAAUAUAUCUACAUGAGGAUCACCCAUGUGCAGGAUAUGCUAAAAUUUAAUAAGCAGAAGGGCAAGAACGGC
apparent Kd [1]: 54.7 nM | apparent Kd [2]: 138 nM

ACUAGAUGAGGAUAUGCACAUUUUAGUGUUCCUCUAGAUUAACAUGAGGAUCACCCAUGUAGAAGGCGUCAAUU
apparent Kd [1]: 45.7 nM | apparent Kd [2]: 64.8 nM

AAUAAGGGAGGAUAUGCGGAACGGUUUGUUCUCAGUGAGGCACAUGAGGAUCACCCAUGUAGAAGGCCCGGCAA
apparent Kd [1]: 13.8 nM | apparent Kd [2]: 93.1 nM

CGAAUGUAGACAGGAUAUCCUGGACAUGAGGAUCACCCAUGUGCAUAAAAUGGAGAAGGGUCACGGAGGCCCUGUGGGCAGGGU
apparent Kd [3]: 44.4 nM | apparent Kd [4]: 9.21 nM

UAUAAGCUAGGAUAUACUAACGAAACUAAUGCAUAUAUAUAACAUGAGGAUCACCCAUGUAGAAGGAGCAGAAU
apparent Kd [1]: 25.5 nM | apparent Kd [2]: 23 nM

GCUGUCGCUUGAGGAUAUGGUCAGCUUUGCUGACCAGAAGGCAUGUCAAUAGACAUGAGGAUCACCCAUGUAGUAAGGGCGGCU
apparent Kd [3]: 339 nM | apparent Kd [4]: 122 nM

CUUAGGUGAGGAUAUUAGUAGUAAAUGAAUAAAAUUAUUACUGAGAAGGCACAUGAGGAUCACCCAUGUUCCUC
apparent Kd [1]: 35.8 nM | apparent Kd [2]: 444 nM

UUUUAACAUGAGGAUCACCCAUGUGAGGAUAUCGAAAUUUAUAUUAAUAUUAUUAAUUCGAGAAGGCACAUUUU
apparent Kd [1]: 117 nM | apparent Kd [2]: 117 nM

AUCGUGAGUAAGGAUAUCACGCGACCCUUUCGGUGAGAAGGUGCCACAUGAGGAUCACCCAUGUGGGUCGUCGC
apparent Kd [1]: 15.6 nM | apparent Kd [2]: 15.9 nM

GGUAGCAACACAGGAUAUGCUAUCCUUUGGGUAGCAGAAGGGUGAAACAUGAGGAUCACCCAUGUGCUGCCAGGGCGUGAGCCC
apparent Kd [3]: 1800 nM | apparent Kd [4]: 136 nM

AUCAGCUCGUCAGGAUAUACGUCACUGCGUGAGCAGUGUGGUAAGAUCACAUGAGGAUCACCCAUGUAGAAGGGACGAGCUGAU
apparent Kd [1]: 13.6 nM | apparent Kd [2]: 271 nM

UUUUAACAUGAGGAUCACCCAUGUGAGGAUAUCGAAAUUUAUAUUAAUAUUUAUAAUUCGAGAAGGCACAUUUU
apparent Kd [1]: 170 nM | apparent Kd [2]: 148 nM

AUCAGCUCGUCAGGAUAUACGUCACUGCGUCAGCAGUGUAAUAAAAUAACAUGAGGAUCACCCAUGUAGAAGGGACGAGCUGAU
apparent Kd [1]: 6.36 nM | apparent Kd [2]: 6.75 nM

AGACGGAGCAGAGGAUAUACAUGAGGAUCACCCAUGUAAAUGAAAGAUAGCAGCAAAGCUGCAAUGUAGAAGGCUGCUCCGUCA
apparent Kd [1]: 29.2 nM | apparent Kd [2]: 83.8 nM

GGAUAGGACAGAGGAUAUACAGAUAGGAUCUACUAUCAAACAGUCCUAACAUGAGGAUCACCCAUGUAGAAGGCUGUCCUAUCG
apparent Kd [1]: 21.7 nM | apparent Kd [2]: 80.3 nM

GGGUACAUCGGAGGAUAUCAUGCAAAUACAUGAGGAUCACCCAUGUCGAUGGAGACAUCGGAGAUUGAGAAGGCCGAUGUACCG
apparent Kd [3]: 21.9 nM | apparent Kd [4]: 5.5 nM

UUAUUAUAUGUAGGAUAUGCAUAUUAUUAUUAUGCAGAAGGACAUGAGGAUCACCCAUGUAUAUUAUUAUUAUAUAUUAUAUGU
apparent Kd [1]: 41.2 nM | apparent Kd [2]: 86.1 nM

CCGUUCUGAGGAUAUCCACCCUCAUACAUGAGGAUCACCCAUGUUCACCCUUGGGUUCCCGGAGAAGGCAGUUUUC
apparent Kd [1]: 232 nM | apparent Kd [2]: 467 nM

GCAAUAGCAUGAGGAUAUGCUGGAGUUUAGACAGUAGAAGGCAUGUCAUAAGACAUGAGGAUCACCCAUGUAGUUACAAUGGCA
apparent Kd [3]: 18.4 nM | apparent Kd [4]: 13.6 nM

AAAUUGCUAGAGGAUAUCGGAUAGGAUUUAUUGCGAGAAGGCUGGACAUGAGGAUCACCCAUGUUCUGUUGGGA
apparent Kd [1]: 23.9 nM | apparent Kd [2]: 36.6 nM

GGAGCAACAUGAGGAUCACCCAUGUAGGAUAUCGCUAUUGUAAUCAUGAAACAUGAUUACAAUAGCGAGAAGGACAUAUGCUCC
apparent Kd [1]: 6.02 nM | apparent Kd [2]: 9.16 nM

GGUAAAGGCAGCCUCUACCCUGCACAUGAGGAUCACCCAUGUAAGGAUAUCGCCGCGGUAAUGGUCGAGAAGGUAUAUCGGGUU
apparent Kd [1]: 15.9 nM | apparent Kd [2]: 46.5 nM

AGUAGAUCAGGAUAUACGUAAAUGGUAAUUAUGUAACUUAUACAUGAGGAUCACCCAUGUAGAAGGGAUCUACA
apparent Kd [1]: 19.4 nM | apparent Kd [2]: 51.9 nM
